Experimental data as given in ChEMBL document CHEMBL1157805, “Virtual screening, selection and development of a benzindolone structural scaffold for inhibition of lumazine synthase” (Bioorg Med Chem, 2010).

Assays:
[1] = substrate: O=C1Nc2ccc(S(=O)(=O)NCCCCCCOP(=O)(O)O)c3cccc1c23; experiment: (§1) Activity at Mycobacterium tuberculosis recombinant lumazine synthase after 30 mins by fluorescence assay
How it was run: (§2)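 Recombinant M. tuberculosis lumazine synthase (2 μM) in 100 mM Tris-HCl pH 7.0, 100 mM NaCl, 5 mM DTT, 2% DMSO. Dihydroxybutanone phosphate was fixed at 100 μM, pyrimidinedione substrate varied 3–100 μM, and inhibitor 0–200 μM. Reactions were started with the pyrimidinedione substrate. Lumazine formation was read at 408 nm for 30 min at 27 °C. Velocity–substrate data were fitted by nonlinear regression to alternative inhibition models.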

[2] = substrate: O=C1Nc2ccc(S(=O)(=O)NCCCOP(=O)(O)O)c3cccc1c23; experiment: as §1; how it was run: as §2
[3] = substrate: O=C1Nc2ccc(S(=O)(=O)NCCCCCOP(=O)(O)O)c3cccc1c23; experiment: as §1; how it was run: as §2
[4] = substrate: O=C1Nc2ccc(S(=O)(=O)NCCCCOP(=O)(O)O)c3cccc1c23; experiment: as §1; how it was run: as §2
[5] = substrate: O=C1Nc2ccc(S(=O)(=O)NCCOP(=O)(O)O)c3cccc1c23; experiment: as §1; how it was run: as §2
[6] = substrate: CCOC(=O)C(=O)Nc1c(Cl)[nH]c(=O)[nH]c1=O; experiment: as §1; how it was run: as §2

B1: 6,7-dimethyl-8-ribityllumazine synthase (Mycobacterium tuberculosis), P9WHE9 (protein)
chain: MKGGAGVPDLPSLDASGVRLAIVASSWHGKICDALLDGARKVAAGCGLDDPTVVRVLGAIEIPVVAQELARNHDAVVALGVVIRGQTPHFDYVCDAVTQGLTRVSLDSSTPIANGVLTTNTEEQALDRAGLPTSAEDKGAQATVAALATALTLRELRAHS
kcat [1]: 0.0075 s⁻¹
kcat [2]: 0.0075 s⁻¹
kcat [3]: 0.0075 s⁻¹
kcat [4]: 0.00733 s⁻¹
kcat [5]: 0.00683 s⁻¹
kcat [6]: 0.0102 s⁻¹
